Measured values reported in publication PMC3174055 (Biochemical Journal, 2011).
“And” between values parts separate entries of the source, which are not always exact repeats. Identical values can stand only once.

Assays:
[1] = test system: SK-OV-3 xenograft; assay: SK-OV-3 tumour xenograft efficacy and toxicity; assay type: in vivo, Rag1−/− or NIH-III mice; conditions: QD×21, BEZ-235 15 mg/kg, A66 100 mg/kg
How it was run: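 SPF Rag1−/− or NIH-III mice, 5×10^6 SK-OV-3 cells s.c. in PBS; dosing began at about 7 mm tumours. I.p., 10 ml/kg. Test compound (20% hydroxypropyl-β-cyclodextrin): 100 mg/kg QD×21 or 75 mg/kg BID×16, injections ≥~8 h apart. Reference inhibitor (10% ethanol): 15 mg/kg QD×21. Vehicle controls; 7–8 mice/group. Caliper volume (L×w²)×π/6; daily body weight; final-day TGI; ANOVA-Bonferroni.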

[2] = test system: U87MG xenograft; assay: U87MG tumour xenograft efficacy and toxicity; assay type: in vivo, Rag1−/− or NIH-III mice; conditions: QD×14, BEZ-235 15 mg/kg, A66 100 mg/kg
How it was run: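 U87MG cells (5×10^6, s.c. in PBS) in SPF Rag1−/− or NIH-III mice; treatment started at tumours of about 7 mm. Daily i.p. dosing for 14 days (10 ml/kg, free base). Test compound in 20% hydroxypropyl-β-cyclodextrin; reference inhibitor in 10% ethanol; controls given vehicle. Caliper volume (L×w²)×π/6; daily body weight and toxicity checks; mice killed at >20% weight loss.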

[3] = Plasma pharmacokinetics in mice; assay type: in vivo, CD-1 mice; conditions: male, CD-1, mouse, ip, 10 mg/kg
[4] = test system: HCT-116 xenograft; assay: HCT-116 tumour xenograft efficacy and toxicity; assay type: in vivo, Rag1−/− or NIH-III mice; conditions: QD×7, BEZ-235 10 mg/kg, A66 100 mg/kg
How it was run: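 HCT-116 xenografts from 5×10^6 cells s.c. in PBS, in SPF Rag1−/− or NIH-III mice. Once-daily i.p. dosing for 7 days from tumours of about 7 mm. Test compound in 20% hydroxypropyl-β-cyclodextrin; reference inhibitor at 10 mg/kg in 10% ethanol; vehicle controls. Caliper volumes by (L×w²)×π/6; daily weights; euthanasia if weight loss exceeded 20%.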

[5] = test system: phosphorylation of Akt/PKB (Ser473, Thr308); assay: Insulin-stimulated activation of Akt/PKB in cell lines, Western blotting; assay type: cell-based; conditions: for inhibition of insulin-stimulated phosphorylation of Akt/PKB Ser473 and Thr308: cell lines that lack the H1047R mutation, drug 15 min, then 500 nM insulin 5 min; for inhibition of insulin-stimulated activation of Akt/PKB: MCF7 cells
How it was run: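 Cells serum-starved overnight, then exposed to test compound or DMSO vehicle for 15 min and stimulated with 500 nM insulin for 5 min. Lysates separated by SDS/PAGE, 20 μg protein per lane except T47D, SK-OV-3 and MCF7, and Western blotted for Akt/PKB phosphorylation.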

[6] = test system: panel of 110 protein kinases; assay: Protein kinase profiling, panel of 110 protein kinases; assay type: biochemical; conditions: 10 μM, Supplementary Figure S1
[7] = target: p110γ (Homo sapiens, UniProt P48736); assay: PI3K; assay type: biochemical; conditions: read-out: IC50 against p110γ; HTRF assay
Sequence of p110γ (P48736 whole entry): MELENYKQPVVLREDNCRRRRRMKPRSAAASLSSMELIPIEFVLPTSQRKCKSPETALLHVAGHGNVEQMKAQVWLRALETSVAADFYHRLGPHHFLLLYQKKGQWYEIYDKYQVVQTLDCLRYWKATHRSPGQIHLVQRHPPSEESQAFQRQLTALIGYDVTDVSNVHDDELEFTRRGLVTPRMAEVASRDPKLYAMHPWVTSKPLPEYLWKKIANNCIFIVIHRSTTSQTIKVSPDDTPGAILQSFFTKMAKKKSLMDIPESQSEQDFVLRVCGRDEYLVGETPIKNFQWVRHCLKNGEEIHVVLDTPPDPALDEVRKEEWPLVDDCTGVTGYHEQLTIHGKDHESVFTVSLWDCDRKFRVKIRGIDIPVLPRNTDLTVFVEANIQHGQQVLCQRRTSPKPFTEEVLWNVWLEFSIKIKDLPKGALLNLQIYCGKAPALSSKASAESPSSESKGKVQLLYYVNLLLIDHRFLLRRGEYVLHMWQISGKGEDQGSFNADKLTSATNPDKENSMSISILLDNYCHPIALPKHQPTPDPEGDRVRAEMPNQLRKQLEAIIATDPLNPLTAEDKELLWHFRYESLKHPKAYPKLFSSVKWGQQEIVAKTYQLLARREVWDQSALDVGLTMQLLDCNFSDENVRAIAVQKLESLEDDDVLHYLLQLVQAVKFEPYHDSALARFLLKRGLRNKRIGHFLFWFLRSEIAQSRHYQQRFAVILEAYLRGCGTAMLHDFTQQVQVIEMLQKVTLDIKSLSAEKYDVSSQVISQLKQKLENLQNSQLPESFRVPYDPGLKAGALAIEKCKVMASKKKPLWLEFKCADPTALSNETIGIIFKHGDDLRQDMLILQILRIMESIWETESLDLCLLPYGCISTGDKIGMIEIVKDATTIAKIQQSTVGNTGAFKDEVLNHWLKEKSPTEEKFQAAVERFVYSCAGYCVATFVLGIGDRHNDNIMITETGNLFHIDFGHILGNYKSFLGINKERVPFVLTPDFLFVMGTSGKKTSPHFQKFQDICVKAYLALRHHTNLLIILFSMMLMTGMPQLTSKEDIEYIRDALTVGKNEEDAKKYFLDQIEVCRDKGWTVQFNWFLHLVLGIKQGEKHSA

[8] = target: p110α E545K (Homo sapiens, UniProt P42336, E545K); assay: PI3K; assay type: biochemical; conditions: read-out: IC50 against p110α E545K; HTRF assay
Sequence of p110α E545K (P42336 whole entry E545K): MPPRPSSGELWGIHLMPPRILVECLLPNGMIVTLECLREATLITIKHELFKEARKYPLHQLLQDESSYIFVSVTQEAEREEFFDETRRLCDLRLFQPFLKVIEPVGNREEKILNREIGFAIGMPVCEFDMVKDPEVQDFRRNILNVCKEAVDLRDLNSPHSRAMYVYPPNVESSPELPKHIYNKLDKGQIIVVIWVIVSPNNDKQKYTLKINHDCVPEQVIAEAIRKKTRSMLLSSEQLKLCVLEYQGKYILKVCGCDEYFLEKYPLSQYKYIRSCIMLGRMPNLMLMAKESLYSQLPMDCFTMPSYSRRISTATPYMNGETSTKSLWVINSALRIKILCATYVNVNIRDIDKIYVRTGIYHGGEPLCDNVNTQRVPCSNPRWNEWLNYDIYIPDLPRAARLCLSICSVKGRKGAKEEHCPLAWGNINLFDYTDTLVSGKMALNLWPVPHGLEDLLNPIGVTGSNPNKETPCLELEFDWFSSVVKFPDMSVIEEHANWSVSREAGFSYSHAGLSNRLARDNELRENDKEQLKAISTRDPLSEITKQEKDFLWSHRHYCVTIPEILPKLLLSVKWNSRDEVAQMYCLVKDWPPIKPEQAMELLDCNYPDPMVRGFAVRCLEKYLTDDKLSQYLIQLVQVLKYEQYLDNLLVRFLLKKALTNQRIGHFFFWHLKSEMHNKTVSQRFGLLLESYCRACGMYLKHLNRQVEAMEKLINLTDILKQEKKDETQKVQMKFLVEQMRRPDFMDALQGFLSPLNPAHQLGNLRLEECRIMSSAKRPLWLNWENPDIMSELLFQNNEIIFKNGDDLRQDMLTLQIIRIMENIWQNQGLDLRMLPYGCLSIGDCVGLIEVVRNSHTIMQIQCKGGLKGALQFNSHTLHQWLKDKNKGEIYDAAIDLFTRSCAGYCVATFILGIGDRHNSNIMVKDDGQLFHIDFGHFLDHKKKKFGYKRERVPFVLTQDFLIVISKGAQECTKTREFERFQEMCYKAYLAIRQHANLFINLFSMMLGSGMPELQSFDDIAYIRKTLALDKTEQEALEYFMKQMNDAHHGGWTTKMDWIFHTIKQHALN
Sequence of p110α E545K (P27986 whole entry partner): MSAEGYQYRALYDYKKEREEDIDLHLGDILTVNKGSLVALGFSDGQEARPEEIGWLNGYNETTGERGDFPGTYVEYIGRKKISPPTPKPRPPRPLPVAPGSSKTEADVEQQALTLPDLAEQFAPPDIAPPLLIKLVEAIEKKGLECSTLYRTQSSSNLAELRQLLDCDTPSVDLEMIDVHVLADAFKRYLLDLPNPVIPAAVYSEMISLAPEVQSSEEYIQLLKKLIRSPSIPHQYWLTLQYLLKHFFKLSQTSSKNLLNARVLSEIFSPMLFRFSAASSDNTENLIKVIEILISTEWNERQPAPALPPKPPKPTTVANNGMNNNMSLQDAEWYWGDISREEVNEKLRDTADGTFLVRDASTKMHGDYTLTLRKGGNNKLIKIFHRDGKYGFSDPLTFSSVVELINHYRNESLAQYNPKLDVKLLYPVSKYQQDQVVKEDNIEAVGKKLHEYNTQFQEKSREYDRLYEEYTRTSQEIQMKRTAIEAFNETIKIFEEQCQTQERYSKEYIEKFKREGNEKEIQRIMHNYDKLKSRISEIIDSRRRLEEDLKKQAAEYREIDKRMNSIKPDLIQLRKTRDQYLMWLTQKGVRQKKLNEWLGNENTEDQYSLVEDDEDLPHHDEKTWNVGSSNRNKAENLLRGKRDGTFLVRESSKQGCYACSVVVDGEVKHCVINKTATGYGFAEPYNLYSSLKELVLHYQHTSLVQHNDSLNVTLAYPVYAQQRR

[9] = target: p110α (Homo sapiens, UniProt P42336); assay: PI3K; assay type: biochemical; conditions: read-out: IC50 against p110α; HTRF assay
Sequence of p110α (P42336 whole entry): as the sequence (P42336 whole entry E545K) above, with K545E counted along it
Sequence of p110α (P27986 whole entry partner): as the sequence (P27986 whole entry partner) above

[10] = target: p110α H1047R (Homo sapiens, UniProt P42336, H1047R); assay: PI3K; assay type: biochemical; conditions: read-out: IC50 against p110α H1047R; HTRF assay
Sequence of p110α H1047R (P42336 whole entry H1047R): as the sequence (P42336 whole entry E545K) above, with K545E, H1047R counted along it
Sequence of p110α H1047R (P27986 whole entry partner): as the sequence (P27986 whole entry partner) above

[11] = target: p110δ (Homo sapiens, UniProt O00329); assay: PI3K; assay type: biochemical; conditions: read-out: IC50 against p110δ; HTRF assay
Sequence of p110δ (O00329 whole entry): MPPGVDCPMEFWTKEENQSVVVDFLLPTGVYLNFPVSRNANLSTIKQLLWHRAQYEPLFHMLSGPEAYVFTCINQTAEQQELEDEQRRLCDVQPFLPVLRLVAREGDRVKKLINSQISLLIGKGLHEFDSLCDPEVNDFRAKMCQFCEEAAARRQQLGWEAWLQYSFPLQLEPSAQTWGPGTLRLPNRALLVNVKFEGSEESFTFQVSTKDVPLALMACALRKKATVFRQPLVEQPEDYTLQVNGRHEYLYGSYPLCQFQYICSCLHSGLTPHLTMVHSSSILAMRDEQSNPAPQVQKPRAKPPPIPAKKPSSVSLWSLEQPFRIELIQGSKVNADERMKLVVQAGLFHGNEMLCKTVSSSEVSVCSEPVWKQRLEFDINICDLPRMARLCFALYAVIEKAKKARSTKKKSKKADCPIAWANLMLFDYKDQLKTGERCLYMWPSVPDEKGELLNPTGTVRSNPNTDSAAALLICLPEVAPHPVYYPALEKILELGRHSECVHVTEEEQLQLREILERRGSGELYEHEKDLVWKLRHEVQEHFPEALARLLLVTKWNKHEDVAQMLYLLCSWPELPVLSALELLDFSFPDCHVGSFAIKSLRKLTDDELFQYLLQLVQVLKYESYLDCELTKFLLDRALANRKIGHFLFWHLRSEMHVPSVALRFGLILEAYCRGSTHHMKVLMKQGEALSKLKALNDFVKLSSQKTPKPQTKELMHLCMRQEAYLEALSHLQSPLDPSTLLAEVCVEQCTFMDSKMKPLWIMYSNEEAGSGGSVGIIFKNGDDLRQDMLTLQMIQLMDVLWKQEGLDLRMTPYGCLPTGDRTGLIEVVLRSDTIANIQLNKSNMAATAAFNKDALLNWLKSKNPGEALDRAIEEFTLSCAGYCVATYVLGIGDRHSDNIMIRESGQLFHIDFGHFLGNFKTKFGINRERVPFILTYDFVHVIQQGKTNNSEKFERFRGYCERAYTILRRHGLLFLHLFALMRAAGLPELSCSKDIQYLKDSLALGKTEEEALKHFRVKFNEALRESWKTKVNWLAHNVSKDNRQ
Sequence of p110δ (P27986 whole entry partner): as the sequence (P27986 whole entry partner) above

[12] = test system: Akt/PKB activation in PTEN-deficient cell lines; conditions: cited from earlier work

SMILES: Cn1c(=O)n(-c2ccc(C(C)(C)C#N)cc2)c2c3cc(-c4cnc5ccccc5c4)ccc3ncc21 [BEZ-235]
- body weight loss / tolerability [1]: moderate body weight loss
- BWL nadir (%) ([1]; intraperitoneal): −9.5±6.6%
- Number of deaths/n ([1]; intraperitoneal): four and 4/7
- effect on tumour volume / growth ([2]; U87MG xenograft): significantly reduced
- BWL nadir (%) ([2]; U87MG, intraperitoneal): −8.4±5.4%
- Number of deaths/n ([2]; U87MG, intraperitoneal): 0/5
- AUC [3]: 7.33 µM·h
- Cmax [3]: 1860 nM
- Tmax [3]: 0.25 h
- half-life [3]: 2.73 h
- BWL nadir (%) ([4]; HCT-116, intraperitoneal): −5.9±1.8%
- Number of deaths/n ([4]; HCT-116, intraperitoneal): 0/7
- effect on tumour volume ([4]; HCT-116 xenograft): had no effect

SMILES: Cc1ccccc1-n1c(Cn2cnc3c(N)ncnc32)nc2cccc(C)c2c1=O [IC87114]
- inhibition of insulin-stimulated phosphorylation of Akt/PKB Ser473 and Thr308 [5]: not inhibited
- inhibitory effects on panel of 110 protein kinases [6]: do not have any major effects

SMILES: O=c1cc(N2CCOCC2)oc2c(-c3ccccc3)cccc12 [LY294002]
- inhibition of phosphorylation of Akt/PKB Ser473 and Thr308 ([5]; all cell lines tested): sensitive
- inhibition of insulin-stimulated phosphorylation of Akt/PKB Ser473 and Thr308 [5]: effective

SMILES: Cc1ccc([N+](=O)[O-])cc1S(=O)(=O)N(C)/N=C/c1cnc2ccc(Br)cn12 [PIK-75]
- IC50 [7]: 33 nM
- inhibition of insulin-stimulated activation of Akt/PKB [5]: partial inhibitory effect
- inhibition of insulin-stimulated phosphorylation of Akt/PKB Ser473 and Thr308 [5]: less effective
- inhibitory effects on panel of 110 protein kinases [6]: inhibited a large number of protein kinases

SMILES: Cc1cc(C(C)Nc2ccccc2)c2nc(N3CCOCC3)cc(=O)n2c1 (stereo not shown) [TGX-221]
- IC50 [8]: > 1000 nM
- IC50 [9]: > 1000 nM
- IC50 [10]: > 1000 nM
- IC50 [7]: > 1250 nM
- inhibition of insulin-stimulated activation of Akt/PKB [5]: partial inhibitory effect
- inhibition of insulin-stimulated phosphorylation of Akt/PKB Ser473 and Thr308 [5]: not inhibited
- IC50 [11]: 130 nM
- concentration required to induce reduction in Akt/PKB activation [12]: 2 µM
- inhibitory effects on panel of 110 protein kinases [6]: do not have any major effects

SMILES: COC[C@H]1OC(=O)c2coc3c2[C@@]1(C)C1=C(C3=O)[C@@H]2CCC(=O)[C@@]2(C)C[C@H]1OC(C)=O [wortmannin]
- inhibition of insulin-stimulated phosphorylation of Akt/PKB Ser473 and Thr308 [5]: effective
